From publication PMC5598375 (Toxicology Reports, 2014)
Marks after values point to notes of the source that are not given here.

Key:
[1] = system: 48 h-larvae mwh +/+ flr^3; experiment: Wing spot test; type: in vivo, Drosophila melanogaster; settings: for Small single spots (1–2 cells), statistical diagnosis / Total spots, statistical diagnosis: m = 2; for Small single spots (1–2 cells), statistical diagnosis / Total spots, statistical diagnosis / Large single spots (>cells), statistical diagnosis / Twin spots, statistical diagnosis: vs control; for Large single spots (>cells), statistical diagnosis / Twin spots, statistical diagnosis: m = 5
Procedure, shortened: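 Crosses: mwh/mwh females × flr3/TM3,Bds males mated 2 h, eggs laid over 2 h. 48 h larvae were collected on 20% sucrose, washed in 24 ± 1 °C water, held 24 h in the dark on filter paper with PP-IX (0–69 mM in 5% sucrose), then fed CrO3 (0.025–2.5 mM) in instant medium, in triplicate. Non-Ser wings were scored at 40× for small (1–2 cells), large and twin spots. Frei–Würgler one-sided test, α=β=0.05, m multiplication factor.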

[2] = system: 48 h-old mwh+/+flr^3 larvae; experiment: Toxicity test; type: in vivo, Drosophila melanogaster; settings: for % of non-viable larvae / No. of viable larvae ± SEM: 500 larvae

In the case of `[O]=[Cr](=[O])=[O]` [CrO3, chromium trioxide], the “Large single spots (>cells) per wing” value ([1]; CrO3 0.025 mM, 120 wings) was 0.04 spots per wing, the “Large single spots (>cells), number of spots” value (“Large single spots … of spots” for short) ([1]; CrO3 0.025 mM, 120 wings) was 5 and the “Small single spots (1–2 cells) per wing” value ([1]; CrO3 0.025 mM, 120 wings) was 0.26 spots per wing. The “Small single spots (1–2 cells), number of spots” value (“Small single spots … of spots” below) ([1]; CrO3 0.025 mM, 120 wings) was 31, the “Total spots per wing” value ([1]; CrO3 0.025 mM, 120 wings) was 0.33 spots per wing and the “Total spots, number of spots” value ([1]; CrO3 0.025 mM, 120 wings) was 40. The “Twin spots per wing” value ([1]; CrO3 0.025 mM, 120 wings) was 0.03 spots per wing, the “Twin spots, number of spots” value ([1]; CrO3 0.025 mM, 120 wings) was 4 and the “Small single spots (1–2 cells), statistical diagnosis” value ([1]; CrO3 0.025 mM) was “−”. For the same compound, the “Total spots, statistical diagnosis” value ([1]; CrO3 0.025 mM) was “−”, the “Large single spots (>cells), statistical diagnosis” value ([1]; CrO3 0.025 mM) was “−” and the “Statistical significance of spot induction vs control” value ([1]; CrO3 0.25 mM and higher, all kinds of spots) was “Statistical significant differences were found for all kinds of spots”. For the same compound, the “Large single spots (>cells) per wing” value ([1]; CrO3 0.25 mM, 150 wings) was 0.11 spots per wing, the “Large single spots … of spots” value ([1]; CrO3 0.25 mM, 150 wings) was 16 and the “Small single spots (1–2 cells) per wing” value ([1]; CrO3 0.25 mM, 150 wings) was 0.43 spots per wing. The “Small single spots … of spots” value ([1]; CrO3 0.25 mM, 150 wings) was 64, the “Total spots per wing” value ([1]; CrO3 0.25 mM, 150 wings) was 0.59 spots per wing and the “Total spots, number of spots” value ([1]; CrO3 0.25 mM, 150 wings) was 88. For the same compound, the “Twin spots per wing” value ([1]; CrO3 0.25 mM, 150 wings) was 0.05 spots per wing, the “Twin spots, number of spots” value ([1]; CrO3 0.25 mM, 150 wings) was 8 and the “Small single spots (1–2 cells), statistical diagnosis” value ([1]; CrO3 0.25 mM) was “+”. The “Total spots, statistical diagnosis” value ([1]; CrO3 0.25 mM) was “+”, the “Large single spots (>cells), statistical diagnosis” value ([1]; CrO3 0.25 mM) was “−” and the “Twin spots, statistical diagnosis” value ([1]; CrO3 0.25 mM) was “+”. For the same compound, the “Large single spots (>cells) per wing” value ([1]; CrO3 1.25 mM, 118 wings) was 0.36 spots per wing, the “Large single spots … of spots” value ([1]; CrO3 1.25 mM, 118 wings) was 42 and the “Small single spots (1–2 cells) per wing” value ([1]; CrO3 1.25 mM, 118 wings) was 0.63 spots per wing. For the same compound, the “Small single spots … of spots” value ([1]; CrO3 1.25 mM, 118 wings) was 74, the “Total spots per wing” value ([1]; CrO3 1.25 mM, 118 wings) was 1.12 spots per wing and the “Total spots, number of spots” value ([1]; CrO3 1.25 mM, 118 wings) was 132. For the same compound, the “Twin spots per wing” value ([1]; CrO3 1.25 mM, 118 wings) was 0.14 spots per wing, the “Twin spots, number of spots” value ([1]; CrO3 1.25 mM, 118 wings) was 16 and the “Small single spots (1–2 cells), statistical diagnosis” value ([1]; CrO3 1.25 mM) was “+”. For the same compound, the “Total spots, statistical diagnosis” value ([1]; CrO3 1.25 mM) was “+”, the “Large single spots (>cells), statistical diagnosis” value ([1]; CrO3 1.25 mM) was “+” and the “Twin spots, statistical diagnosis” value ([1]; CrO3 1.25 mM) was “+”. For the same compound, the “Large single spots (>cells) per wing” value ([1]; CrO3 2.0 mM, 80 wings) was 0.52 spots per wing, the “Large single spots … of spots” value ([1]; CrO3 2.0 mM, 80 wings) was 42 and the “Small single spots (1–2 cells) per wing” value ([1]; CrO3 2.0 mM, 80 wings) was 0.81 spots per wing. The “Small single spots … of spots” value ([1]; CrO3 2.0 mM, 80 wings) was 65, the “Total spots per wing” value ([1]; CrO3 2.0 mM, 80 wings) was 1.79 spots per wing and the “Total spots, number of spots” value ([1]; CrO3 2.0 mM, 80 wings) was 143. For the same compound, the “Twin spots per wing” value ([1]; CrO3 2.0 mM, 80 wings) was 0.45 spots per wing, the “Twin spots, number of spots” value ([1]; CrO3 2.0 mM, 80 wings) was 36 and the “Small single spots (1–2 cells), statistical diagnosis” value ([1]; CrO3 2.0 mM) was “+”. For the same compound, the “Total spots, statistical diagnosis” value ([1]; CrO3 2.0 mM) was “+”, the “Large single spots (>cells), statistical diagnosis” value ([1]; CrO3 2.0 mM) was “+” and the “Twin spots, statistical diagnosis” value ([1]; CrO3 2.0 mM) was “+”. For the same compound, the “Large single spots (>cells) per wing” value ([1]; CrO3 2.5 mM, 120 wings) was 1.97 spots per wing, the “Large single spots … of spots” value ([1]; CrO3 2.5 mM, 120 wings) was 236 and the “Small single spots (1–2 cells) per wing” value ([1]; CrO3 2.5 mM, 120 wings) was 2.87 spots per wing. The “Small single spots … of spots” value ([1]; CrO3 2.5 mM, 120 wings) was 344, the “Total spots per wing” value ([1]; CrO3 2.5 mM, 120 wings) was 6.95 spots per wing and the “Total spots, number of spots” value ([1]; CrO3 2.5 mM, 120 wings) was 834. The “Twin spots per wing” value ([1]; CrO3 2.5 mM, 120 wings) was 2.11 spots per wing, the “Twin spots, number of spots” value ([1]; CrO3 2.5 mM, 120 wings) was 254 and the “Small single spots (1–2 cells), statistical diagnosis” value ([1]; CrO3 2.5 mM) was “+”. The “Total spots, statistical diagnosis” value ([1]; CrO3 2.5 mM) was “+”, the “Large single spots (>cells), statistical diagnosis” value ([1]; CrO3 2.5 mM) was “+” and the “Twin spots, statistical diagnosis” value ([1]; CrO3 2.5 mM) was “+”. The “Frequency of mutation relative to the control group” value ([1]; higher CrO3 concentration (2.5 mM)) was 20 times, the “% of non-viable larvae” value ([2]; CrO3 0.25 mM) was 10% and the “No. of viable larvae ± SEM” value ([2]; CrO3 0.25 mM) was 448 ± 0.3. For the same compound, the “No. of viable larvae ± SEM” value ([2]; CrO3 2.0 mM) was 325 ± 2.8, the “% of non-viable larvae” value ([2]; CrO3 2.0 mM, significant to p < 0.05 compared with control) was 35 ^* % and the Mortality ([2]; CrO3 2.5 mM) was 61%. The “Reduction of viability over the control” value ([2]; CrO3 2.5 mM) was 45%, the “No. of viable larvae ± SEM” value ([2]; CrO3 2.5 mM) was 194 ± 0.8 and the “% of non-viable larvae” value ([2]; CrO3 2.5 mM, significant to p < 0.05 compared with control) was 61 ^* %. For the same compound, the “Toxicity compared to the control” value ([2]; CrO3 2 and 2.5 mM) was “toxic”.
